# Screening results from PubChem BioAssay.
# Hits are enriched below; roughly 2.9% of the tested compounds scored in any of these assays.
# T cruzi inh – inhibitors of intracellular T. cruzi growth, primary screen, luminescence, NIH3T3 host cells; 300,000 compounds, 1.4% hits; T. cruzi beta-gal in NIH3T3, 90 h; inhibition, % (no concentration beside the values);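 active = mean inhibition across valid replicates above about 55%, limit read from the data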;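 also: signal also drops with host cell toxicity which is not excluded here; 0% = plate median of DMSO wells and 100% = zero luminescence signal; higher percent means less beta-gal luminescence so fewer parasites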
#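 System: Mouse NIH/3T3 fibroblasts infected with β-gal-expressing T. cruzi Tulahuen C4 | Quantity: NIH/3T3 cells, 5,000 per well | Reagent: 5000 reporter trypomastigotes per well | Dosing: Compound pinned at 50 nL/well, DMSO | Schedule: 3 h host attachment, then at least 90 h co-culture | Detection: GalScreen luminescence, 60 min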
# Rev-erbA mod – modulators of Rev-erb alpha DNA binding, primary screen, biochemical, FITC-DNA, fluorescence polarization, uHTS. 370,000 compounds, 0.79% hits. activity, % at 10 µM. Rev-erbα–FITC-DNA binding, 90 min. Nuclear receptor subfamily 1 group D member 1 (Homo sapiens), P20393;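 active = activity above about 14%, limit read from the data; passing the limit was not always enough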;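 also: 0% = DMSO wells with 35 nM protein and 100% = DMSO wells with 750 nM protein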
# Target sequence (P20393 whole entry, looked up): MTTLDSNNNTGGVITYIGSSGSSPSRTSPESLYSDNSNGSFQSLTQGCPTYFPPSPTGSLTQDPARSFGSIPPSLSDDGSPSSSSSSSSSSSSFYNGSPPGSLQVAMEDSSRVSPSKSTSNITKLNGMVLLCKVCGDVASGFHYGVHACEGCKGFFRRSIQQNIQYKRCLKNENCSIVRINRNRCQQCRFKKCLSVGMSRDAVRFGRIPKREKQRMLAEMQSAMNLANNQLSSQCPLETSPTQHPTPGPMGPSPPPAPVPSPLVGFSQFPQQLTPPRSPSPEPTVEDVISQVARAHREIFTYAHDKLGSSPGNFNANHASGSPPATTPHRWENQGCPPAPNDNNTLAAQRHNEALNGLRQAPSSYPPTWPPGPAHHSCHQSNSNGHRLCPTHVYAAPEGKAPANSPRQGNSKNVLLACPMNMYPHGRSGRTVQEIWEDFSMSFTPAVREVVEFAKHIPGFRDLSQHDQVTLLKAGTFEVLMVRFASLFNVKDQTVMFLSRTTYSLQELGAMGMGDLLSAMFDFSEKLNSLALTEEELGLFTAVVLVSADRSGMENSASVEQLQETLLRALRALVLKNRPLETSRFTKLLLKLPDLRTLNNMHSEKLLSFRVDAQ
# MIN6 prolif – inducers of MIN6 beta-cell proliferation, primary screen, ATP luminescence, uHTS. proliferation, % at 10 µM. MIN6 cells proliferation, ATPlite luminescence, 48 h; cells starved in 0.2% serum; 100% = growth in 10% serum. 330,000 compounds, 0.29% hits;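 active = compounds whose signal lies at least 3.5 SD above the mean of all wells on their plate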;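 also: 0% = DMSO-treated cells in low-serum medium and 100% = 10% serum control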
# TAG inh – inhibitors of triacylglycerol accumulation, primary screen, cell-based, uHTS, fluorescence, H9c2 | 230,000 compounds, 0.66% hits | inhibition, % at 12.5 µM | H9c2 cells, Nile Red lipid (TAG) fluorescence; cells loaded with 200 µM oleic acid | AID 651582, 2012;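 active = pattern-corrected inhibition of lipid staining of at least 50% with the nuclear-stain viability signal not falling by more than 50%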;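 also: 0% = DMSO wells and 100% = triacsin C control wells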
# iPSC survival up – enhancers of single-cell hiPSC survival, primary screen, ATPlite luminescence. 100% = ROCK inhibitor wells, 0% = DMSO. survival enhancement, % at 20 µM. 360,000 compounds, 0.044% hits; in the data active = survival enhancement above about 18%;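 also: cells exposed to compounds for 16 hours before the ATP read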
# PG9 binder – binders of HIV-1 gp120 antibody PG9, primary screen, biochemical, TR-FRET. HIV-1 gp120 / PG9 antibody interaction. TR-FRET gp120-PG9 antibody binding. inhibition, % at 6.7 µM. 360,000 compounds, 0.43% hits; in the data active = inhibition above about 8.5%
# * hit, by the source's call; . = not tested or not shown.
SMILES,T cruzi inh,Rev-erbA mod,MIN6 prolif,TAG inh,iPSC survival up,PG9 binder
COc1ccc(-c2oc3ccc(N4CCOCC4)cc3c2C#CCO)cc1,27.5,1.9,-8.2,22.2,1.6,5.6
COc1ccc(CCn2c(=N)c(C(=O)NCC3CCCO3)cc3c(=O)n4cccc(C)c4nc32)cc1 (centres undefined),57.8*,1.0,-6.4,.,-0.7,-0.9
CN1C(=O)C(CC(=O)NC2CCCCC2)N(C)C1=O (centres undefined),-0.8,6.9,0.6,-8.4,-0.3,-1.5
CC(C)(C)c1ccc(S(=O)(=O)NCC(=O)Nc2ccc(-c3nc4ccccc4s3)cc2)cc1,14.7,11.9,-3.6,17.3,-1.7,8.9*
CC(=O)Nc1cccc(OCCCOc2cccc([N+](=O)[O-])c2)c1,.,7.0,.,-9.7,3.1,-0.2
Cc1ccc(-n2cnc3scc(-c4cccs4)c3c2=O)cc1,16.9,3.9,3.8,-60.2,-2.6,1.8
O=S(=O)(c1ccc(F)cc1)c1nc(-c2ccccc2F)oc1N1CCCCC1,70.7*,-0.1,-5.1,.,2.4,0.1
CC(C)=CCCC(C)CN(C)CCc1ccccn1 (centres undefined),63.3*,2.1,1.2,.,-1.9,-0.7
Cc1ccc(-n2c(SCc3cccc(F)c3)nc3sc4c(c3c2=O)CCCC4)cc1,.,1.5,.,.,.,.
Cc1cc(C(C)(C)C)ccc1OCCOCCN1CCCC1,54.7*,1.8,0.0,.,2.0,-1.3
CCOC(=O)c1c(NC(=O)C2c3ccccc3Oc3ccccc32)sc(C(=O)N(CC)CC)c1C,41.2,.,-4.5,80.5*,-2.1,.
CCCC(=O)Nc1ccc(C(=O)N/N=C/c2ccc([N+](=O)[O-])o2)cc1,49.0,6.1,-5.3,.,-1.3,-1.5
COc1ccc(CN(C(=O)Cc2cccs2)C(C(=O)NC2CCCC2)c2ccncc2)cc1 (centres undefined),66.0*,-3.2,-3.5,.,1.1,-0.2
O=C(CNC(=S)N(Cc1ccccc1)Cc1cccnc1)NC1CCCCC1,64.2*,-7.7,-1.8,.,0.2,-3.2
CCOC(=O)N1CCN(c2cc(N3CCOCC3)c(F)cc2[N+](=O)[O-])CC1,5.4,4.5,-1.7,10.0,-0.7,-1.5
CC(C)N(Cc1ccccc1)C(=O)COC(=O)c1cc(S(=O)(=O)N(C)C)ccc1N1CCCC1,.,4.3,-1.1,19.3,-1.4,-0.4
CN(C)CCN(C(=O)c1ccc(S(=O)(=O)N(C)C)cc1)c1nc2cc3c(cc2s1)OCCO3,60.7*,6.6,2.0,.,-2.8,-1.7
CCOC(=O)C1CCN(C2=C(NS(=O)(=O)c3ccc(Br)cc3)C(=O)c3ccccc3C2=O)CC1,16.1,6.3,-3.6,.,-0.5,-3.7
Cc1ccc2c(c1)Oc1ccc(NC(=O)CCl)cc1C(=O)N2,30.8,1.3,-5.9,55.8*,-5.5,1.0
O=C(O)c1ccccc1N=Cc1c(O)n(-c2nccs2)c(=O)c2ccccc12,13.6,-8.7,-1.0,6.0,1.3,-0.1
COc1ccc(C(C(=O)NC2CCCC2)N(C(=O)c2snc(-c3ccc(F)cc3)c2N)c2ccc(OC)cc2)cc1 (centres undefined),60.4*,8.5,-0.6,.,-0.5,5.8
CN(C)CCOCCOc1ccc(Cl)cc1Br,64.3*,-7.5,0.4,-6.1,0.0,0.4
CCOc1ccc(/C=N/NC(=O)c2[nH]ncc2Br)c(O)c1,54.8*,-1.2,-3.7,20.5,-2.2,-2.3
COc1cc(/C=N/N=C(N)N)ccc1OCc1ccc(Cl)cc1,87.0*,3.7,-5.9,.,-4.2,-1.4
COc1ccccc1N1C(=O)c2ccc(C(=O)Nc3cccc(C(C)=O)c3)cc2C1=O,-16.4,1.7,-1.0,.,-0.4,-3.9
SMILES,T cruzi inh,Rev-erbA mod,MIN6 prolif,TAG inh,iPSC survival up,PG9 binder
Cc1ccc2nc3c(cc(S(=O)(=O)c4ccccc4)c(=N)n3Cc3ccco3)c(=O)n2c1,63.4*,-7.0,-6.5,-5.2,-0.6,1.3
CC1CCN(c2c([N+](=O)[O-])nn(-c3ccc4c(c3)OCCO4)[n+]2[O-])CC1,61.7*,4.4,-1.1,0.6,0.2,0.9
COc1ccccc1CNC(=O)COC(=O)c1ccco1,.,-7.7,1.2,8.5,-1.3,-0.8
CC(C)N(CCNC(=O)c1nn(Cc2ccccc2)c(=O)c2ccccc12)C(C)C,54.6*,4.8,-2.2,6.2,0.0,0.0
Cc1cccc(NC(=S)NN2CCOCC2)c1C,-3.4,2.6,-0.3,6.2,-0.5,-1.2
Clc1cc(Br)ccc1OCCOCCN1CCCC1,59.5*,2.1,-2.0,.,-0.5,2.5
COc1ccc2c(c1)NC(C)(C)C=C2C,65.9*,4.2,-2.7,3.1,-0.6,-3.4
CC(=O)c1cc(NC(=O)c2cccc(C(F)(F)F)c2)c(=O)oc1C,-51.3,-6.0,-2.2,.,-1.0,0.5
CN(C)CCN(C(=O)c1ccc2c(c1)OCCO2)c1nc2cc3c(cc2s1)OCO3,31.9,-2.1,-0.9,-1.2,-0.6,-1.7
Cc1c(C(=O)N2CCOCC2)c(S(=O)(=O)Nc2cccc(C#N)c2)c(C)n1C,0.5,-1.0,1.6,.,-0.3,-1.3
Cc1nc2scc(C)n2c(=O)c1S(=O)(=O)N1CCN(c2ccc(F)cc2)CC1,-4.9,-6.4,2.2,.,-0.6,-1.6
Cc1ccccc1-c1ccc(Nc2ccc(N3CCOCC3)cc2)nn1,69.9*,.,-2.9,.,-0.6,.
CCCCN(C)Cc1c(C)[nH]c2c(Cl)cccc2c1=O,59.8*,6.1,-0.8,.,-0.4,0.2
CCCNC(=O)c1cc(-c2ccc(Br)cc2)on1,22.4,-6.0,-4.6,.,-3.2,-2.5
Cc1cc(Br)cc(C)c1OCCCCN(C)C,63.0*,-0.9,4.1,.,-1.1,3.0
Cc1csc(N=Nc2ccc(N(C)C)cc2)[n+]1[O-],.,-28.4,.,21.2,-2.0,-123.9
CN(C(=O)COC(=O)c1nc(Cl)c(Cl)c(Cl)c1Cl)C1CCS(=O)(=O)C1 (centres undefined),36.1,0.5,.,27.7,41.8*,-1.2
O=C(CSc1nc(Nc2ccccc2)nc(N2CCOCC2)n1)Nc1ccc([N+](=O)[O-])cc1,56.5*,0.8,-5.2,.,-1.0,0.3
